Experiments:
[1] = test system: A375 xenografts; test: Tissue distribution in mice bearing A375 xenografts; type: in vivo, NCr^nu/nu mice; conditions: A375 xenograft mice; for Tissue distribution: Blood: tail vein
Outline: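 Male athymic NCr nu/nu mice received 0.25 mL of cells (8 × 10⁶/mL in 1:1 D-PBS-glucose-pyruvate/Matrigel) into the right hind flank. Tumours were used at 100–500 mm³ (~21 days). Tail-vein bolus of ~74 KBq tracer in 0.05 mL; n = 5 per time point. Mice were killed by CO₂ at 1, 4 and 24 h. Organs and tumour were weighed wet and gamma-counted; results are %ID/g, mean ± SD.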

[2] = Projected human dosimetry extrapolated from cynomolgus monkey scintigraphy; type: in vivo, cynomolgus monkeys
Outline: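 Regions of interest (total body, lung, kidney, thyroid, eye) were drawn on anterior/posterior monkey images at each time point. Uptake was normalised to % total body dose, with the first pre-voiding image set as 100%. Time integrals went into OLINDA/EXM: adult male phantom, 4.8 h bladder voiding interval, unit-density sphere model for eye. The intestine margin is referenced to a 45 Gy limit at 4.7 GBq/70 kg.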

[3] = at anticipated human dose 4.7 GBq/70 kg patient
[4] = extrapolated from cynomolgus monkeys

SMILES: CCN(CC)CCNC(=O)c1cc(I)c(NC(=O)c2ccc(F)cc2)cc1OC [[^131I]MIP-1145, N-(2-diethylamino-ethyl)-4-(4-fluoro-benzamido)-5-iodo-2-methoxy-benzamide]
- Tissue distribution: Stomach ([1]; 1 hour): 6.22 ± 2.34 %ID/g
- Tissue distribution: Testes ([1]; 1 hour): 1.58 ± 0.22 %ID/g
- Tissue distribution: Tumor ([1]; 1 hour): 2.38 ± 0.75 %ID/g
- Tissue distribution: Blood ([1]; 1 hour post-injection): 0.46 ± 0.05 %ID/g
- Tissue distribution: Adipose ([1]; 4 hours): 1.10 ± 0.46 %ID/g
- Tissue distribution: Bone ([1]; 4 hours): 0.74 ± 0.07 %ID/g
- Tissue distribution: Brain ([1]; 4 hours): 0.16 ± 0.01 %ID/g
- Tissue distribution: Heart ([1]; 4 hours): 1.04 ± 0.06 %ID/g
- Tissue distribution: Kidneys ([1]; 4 hours): 8.53 ± 1.20 %ID/g
- Tissue distribution: Large Intestine ([1]; 4 hours): 13.81 ± 5.14 %ID/g
- Tissue distribution: Liver ([1]; 4 hours): 4.30 ± 0.45 %ID/g
- Tissue distribution: Lungs ([1]; 4 hours): 7.24 ± 1.31 %ID/g
- Tissue distribution: Skeletal Muscle ([1]; 4 hours): 0.58 ± 0.12 %ID/g
- Tissue distribution: Small Intestine ([1]; 4 hours): 12.44 ± 2.02 %ID/g
- Tissue distribution: Spleen ([1]; 4 hours): 2.57 ± 0.51 %ID/g
- Tissue distribution: Stomach ([1]; 4 hours): 4.57 ± 1.77 %ID/g
- Tissue distribution: Testes ([1]; 4 hours): 0.90 ± 0.13 %ID/g
- Tissue distribution: Tumor ([1]; 4 hours): 1.19 ± 0.07 %ID/g
- Tissue distribution: Blood ([1]; 4 hours post-injection): 0.26 ± 0.04 %ID/g
- Tissue distribution: Adipose ([1]; 24 hours): 0.13 ± 0.12 %ID/g
- Tissue distribution: Bone ([1]; 24 hours): 0.03 ± 0.02 %ID/g
- Tissue distribution: Brain ([1]; 24 hours): 0.01 ± 0.00 %ID/g
- Tissue distribution: Heart ([1]; 24 hours): 0.02 ± 0.02 %ID/g
- Tissue distribution: Kidneys ([1]; 24 hours): 0.21 ± 0.08 %ID/g
- Tissue distribution: Large Intestine ([1]; 24 hours): 1.35 ± 0.36 %ID/g
- Tissue distribution: Liver ([1]; 24 hours): 0.32 ± 0.06 %ID/g
- Tissue distribution: Lungs ([1]; 24 hours): 0.37 ± 0.15 %ID/g
- Tissue distribution: Skeletal Muscle ([1]; 24 hours): 0.02 ± 0.01 %ID/g
- Tissue distribution: Small Intestine ([1]; 24 hours): 0.59 ± 0.24 %ID/g
- Tissue distribution: Spleen ([1]; 24 hours): 0.15 ± 0.20 %ID/g
- Tissue distribution: Stomach ([1]; 24 hours): 0.67 ± 0.27 %ID/g
- Tissue distribution: Testes ([1]; 24 hours): 0.16 ± 0.05 %ID/g
- Tissue distribution: Tumor ([1]; 24 hours): 0.04 ± 0.02 %ID/g
- Tissue distribution: Blood ([1]; 24 hours post-injection): 0.04 ± 0.02 %ID/g
- Margin of lower large intestine dose below the allowable exposure limit of 45 Gy [2, 3]: 3.3 times
- Radiation absorbed dose to the lower large intestine [2, 3]: 13.3 Gy
- Radiation dose to the eye [2, 3]: 6.1 Gy
- Effective Dose [2, 4]: 1.40E+00 ± 6.30E-01 mGy/MBq
- Effective Dose Equivalent [2, 4]: 9.20E-01 ± 3.70E-01 mGy/MBq
- Projected human organ radiation absorbed dose: Brain [2, 4]: 7.00E-02 ± 1.50E-02 mGy/MBq
- Projected human organ radiation absorbed dose: Breasts [2, 4]: 6.40E-02 ± 1.40E-02 mGy/MBq
- Projected human organ radiation absorbed dose: Eyes [2, 4]: 1.30E+00 ± 6.70E-01 mGy/MBq
- Projected human organ radiation absorbed dose: Gallbladder Wall [2, 4]: 1.20E-01 ± 1.90E-02 mGy/MBq
- Projected human organ radiation absorbed dose: Heart Wall [2, 4]: 8.00E-02 ± 1.80E-02 mGy/MBq
- Projected human organ radiation absorbed dose: Kidneys [2, 4]: 1.10E-01 ± 7.70E-02 mGy/MBq
- Projected human organ radiation absorbed dose: Liver [2, 4]: 8.60E-02 ± 1.70E-02 mGy/MBq
- Projected human organ radiation absorbed dose: Lungs [2, 4]: 6.70E-02 ± 2.00E-02 mGy/MBq
- Projected human organ radiation absorbed dose: Muscle [2, 4]: 8.80E-02 ± 1.60E-02 mGy/MBq
- Projected human organ radiation absorbed dose: Osteogenic Cells [2, 4]: 1.60E-01 ± 3.30E-02 mGy/MBq
- Projected human organ radiation absorbed dose: Ovaries [2, 4]: 2.00E-01 ± 1.90E-02 mGy/MBq
- Projected human organ radiation absorbed dose: Pancreas [2, 4]: 9.20E-02 ± 1.90E-02 mGy/MBq
- Projected human organ radiation absorbed dose: Red Marrow [2, 4]: 8.70E-02 ± 1.40E-02 mGy/MBq
- Projected human organ radiation absorbed dose: Skin [2, 4]: 6.60E-02 ± 1.40E-02 mGy/MBq
- Projected human organ radiation absorbed dose: Small Intestine [2, 4]: 3.40E-01 ± 1.80E-02 mGy/MBq
- Projected human organ radiation absorbed dose: Spleen [2, 4]: 8.50E-02 ± 1.80E-02 mGy/MBq
- Projected human organ radiation absorbed dose: Stomach Wall [2, 4]: 9.80E-02 ± 1.80E-02 mGy/MBq
- Projected human organ radiation absorbed dose: Testes [2, 4]: 8.60E-02 ± 1.60E-02 mGy/MBq
- Projected human organ radiation absorbed dose: Thymus [2, 4]: 7.80E-02 ± 1.70E-02 mGy/MBq
- Projected human organ radiation absorbed dose: Uterus [2, 4]: 1.50E-01 ± 1.80E-02 mGy/MBq
- Projected human radiation absorbed dose: Total Body [2, 4]: 1.00E-01 ± 1.60E-02 mGy/MBq
- Projected human organ radiation absorbed dose: Adrenals ([2]; extrapolated from cynomolgus monkeys, adult male phantom): 8.50E-02 ± 1.80E-02 mGy/MBq
- Projected human organ radiation absorbed dose: Urinary Bladder Wall ([2]; extrapolated from cynomolgus monkeys, 4.8 hour voiding interval): 6.20E-01 ± 4.10E-02 mGy/MBq
- Projected human organ radiation absorbed dose: LLI Wall ([2]; extrapolated from cynomolgus monkeys, lower large intestine): 2.80E+00 ± 1.80E-02 mGy/MBq
- Projected human organ radiation absorbed dose: ULI Wall ([2]; extrapolated from cynomolgus monkeys, upper large intestine): 1.10E+00 ± 1.50E-02 mGy/MBq
- Projected human organ radiation absorbed dose: Thyroid ([2]; extrapolated from cynomolgus monkeys, without thyroid blockade): 1.80E+01 ± 1.30E+01 mGy/MBq
- Therapeutic dose supported as safe for administration ([2]; human projection, dose-limiting organ lower large intestine): up to 16.2 GBq
- Projected human radiation absorbed dose: all other organs ([2]; organs other than thyroid, large intestine and eyes): 0.064-1.1 mGy/MBq
